# Assay results published in ChEMBL document CHEMBL4699485, “Discovery and Development of SPR519 as a Potent, Selective, and Orally Bioavailable Inhibitor of PI3Kα and mTOR Kinases for the Treatment of Solid Tumors” (J Med Chem, 2020).
# Key:
# [1] = Elimination half life in Swiss mouse at 3 mg/kg, po via gavage by LC-MS/MS analysis; assay type: ADME, organism-based; settings: in vivo, read-out: beta t1/2 (converted)
# In short: (§1)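 Female Swiss mice (n=3/group), fasted overnight, given single oral gavage dose in 0.5% CMC/0.5% Tween 80 (10 mL/kg) at 1, 3 or 10 mg/kg. Serial blood sampling at 0.16–8 h into heparinized tubes. Plasma extracted with acetonitrile containing verapamil internal standard and quantified by LC-MS/MS. Cmax, Tmax, AUC and t1/2 derived from the concentration–time profile.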
# Cytochrome P450 2C19 = Cytochrome P450 2C19 (Homo sapiens, UniProt P33261); assay: Inhibition of CYP2C19 in human liver microsomes using isoform-specific probe substrates preincubated for 5 mins followed by NADPH addition by LC-MS/MS analysis; assay type: ADME
# Chain of Cytochrome P450 2C19 (P33261 whole entry, canonical isoform): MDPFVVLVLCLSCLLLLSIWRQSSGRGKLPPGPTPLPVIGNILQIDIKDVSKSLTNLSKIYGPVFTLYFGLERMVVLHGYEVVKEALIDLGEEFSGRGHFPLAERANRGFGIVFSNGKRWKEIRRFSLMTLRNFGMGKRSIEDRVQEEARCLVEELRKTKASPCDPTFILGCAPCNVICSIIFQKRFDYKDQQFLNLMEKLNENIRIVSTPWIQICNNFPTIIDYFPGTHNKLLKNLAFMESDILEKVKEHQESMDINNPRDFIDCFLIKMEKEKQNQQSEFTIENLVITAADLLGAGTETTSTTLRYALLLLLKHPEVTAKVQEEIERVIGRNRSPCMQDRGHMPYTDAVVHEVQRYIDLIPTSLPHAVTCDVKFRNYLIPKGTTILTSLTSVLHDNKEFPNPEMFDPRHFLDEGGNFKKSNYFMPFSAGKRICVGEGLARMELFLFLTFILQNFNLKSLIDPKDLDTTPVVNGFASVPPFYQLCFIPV
# In short: (§2)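 Human liver microsomes premixed with buffer and a CYP-specific FDA-recommended probe substrate, then spiked with inhibitor, in duplicate. After 5 min preincubation at 37 °C, reaction started with NADPH and run at 37 °C for a set time, then quenched. Metabolite formation quantified by HPLC/LC-MS/MS to derive the concentration giving 50% inhibition.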
# Cytochrome P450 2D6 = Cytochrome P450 2D6 (Homo sapiens, UniProt P10635); assay: Inhibition of CYP2D6 in human liver microsomes using isoform-specific probe substrates preincubated for 5 mins followed by NADPH addition by LC-MS/MS analysis; assay type: ADME; in short: as §2
# Chain of Cytochrome P450 2D6 (P10635 whole entry, canonical isoform): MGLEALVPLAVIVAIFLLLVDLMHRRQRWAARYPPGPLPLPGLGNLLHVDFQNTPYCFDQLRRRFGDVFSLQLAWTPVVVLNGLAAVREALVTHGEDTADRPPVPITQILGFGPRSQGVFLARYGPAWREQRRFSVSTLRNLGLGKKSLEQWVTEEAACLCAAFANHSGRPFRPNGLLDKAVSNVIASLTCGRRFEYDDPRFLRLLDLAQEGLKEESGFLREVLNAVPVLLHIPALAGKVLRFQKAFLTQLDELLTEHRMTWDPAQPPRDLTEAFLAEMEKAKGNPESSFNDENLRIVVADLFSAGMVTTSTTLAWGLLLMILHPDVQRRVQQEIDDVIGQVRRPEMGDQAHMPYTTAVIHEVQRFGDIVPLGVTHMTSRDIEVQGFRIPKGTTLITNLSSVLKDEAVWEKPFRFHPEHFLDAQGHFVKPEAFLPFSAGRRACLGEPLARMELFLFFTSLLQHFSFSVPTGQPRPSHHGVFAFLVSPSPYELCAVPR
# [2] = molecular target: Glycogen synthase kinase-3 beta (Homo sapiens) (UniProt P49841); assay: Inhibition of human GSK3B at 1 uM using fluorescently labeled peptide substrate measured after 3 hrs by microfluidic mobility shift assay relative to control
# Chain of Glycogen synthase kinase-3 beta (Homo sapiens) (P49841 whole entry, looked up): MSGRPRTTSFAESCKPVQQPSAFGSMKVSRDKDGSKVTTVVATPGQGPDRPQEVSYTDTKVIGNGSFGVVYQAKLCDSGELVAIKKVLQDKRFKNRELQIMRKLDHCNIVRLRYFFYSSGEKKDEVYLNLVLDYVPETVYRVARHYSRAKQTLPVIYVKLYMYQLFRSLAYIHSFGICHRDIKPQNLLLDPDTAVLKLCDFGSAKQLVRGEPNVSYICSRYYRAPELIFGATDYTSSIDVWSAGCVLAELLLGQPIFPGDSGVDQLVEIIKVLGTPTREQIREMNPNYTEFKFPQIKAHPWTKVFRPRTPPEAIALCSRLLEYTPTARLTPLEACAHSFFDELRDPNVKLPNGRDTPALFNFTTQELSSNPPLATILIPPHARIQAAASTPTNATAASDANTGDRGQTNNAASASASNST
# In short: (§3)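 Single-concentration screen at 1 µM in duplicate, 1% final DMSO. Kinase (typically 1 nM), fluorescently labeled peptide substrate (typically 1 µM), ATP at Km and Mg²⁺ incubated about 3 h at 25 °C, then EDTA-quenched. Substrate and phosphorylated product separated by microfluidic electrophoresis and quantified by fluorescence.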
# [3] = molecular target: Dual specificity mitogen-activated protein kinase kinase 1 (Homo sapiens) (UniProt Q02750); assay: Inhibition of human MEK1 at 1 uM using fluorescently labeled peptide substrate measured after 3 hrs by microfluidic mobility shift assay relative to control; in short: as §3
# Chain of Dual specificity mitogen-activated protein kinase kinase 1 (Homo sapiens) (Q02750 whole entry): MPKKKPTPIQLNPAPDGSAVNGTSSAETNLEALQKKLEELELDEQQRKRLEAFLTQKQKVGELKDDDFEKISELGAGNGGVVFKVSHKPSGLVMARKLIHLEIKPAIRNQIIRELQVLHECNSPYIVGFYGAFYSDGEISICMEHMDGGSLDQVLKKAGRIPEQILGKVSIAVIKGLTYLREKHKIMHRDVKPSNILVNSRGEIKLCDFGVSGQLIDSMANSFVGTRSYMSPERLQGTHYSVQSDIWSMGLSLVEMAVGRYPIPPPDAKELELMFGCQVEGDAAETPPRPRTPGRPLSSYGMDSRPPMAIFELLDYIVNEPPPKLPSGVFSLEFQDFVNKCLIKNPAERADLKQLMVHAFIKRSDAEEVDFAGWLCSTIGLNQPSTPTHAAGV
# [4] = molecular target: Protein kinase C zeta type (Homo sapiens) (UniProt Q05513); assay: Inhibition of human PRKCZ at 1 uM using fluorescently labeled peptide substrate measured after 3 hrs by microfluidic mobility shift assay relative to control; in short: as §3
# Chain of Protein kinase C zeta type (Homo sapiens) (Q05513 whole entry): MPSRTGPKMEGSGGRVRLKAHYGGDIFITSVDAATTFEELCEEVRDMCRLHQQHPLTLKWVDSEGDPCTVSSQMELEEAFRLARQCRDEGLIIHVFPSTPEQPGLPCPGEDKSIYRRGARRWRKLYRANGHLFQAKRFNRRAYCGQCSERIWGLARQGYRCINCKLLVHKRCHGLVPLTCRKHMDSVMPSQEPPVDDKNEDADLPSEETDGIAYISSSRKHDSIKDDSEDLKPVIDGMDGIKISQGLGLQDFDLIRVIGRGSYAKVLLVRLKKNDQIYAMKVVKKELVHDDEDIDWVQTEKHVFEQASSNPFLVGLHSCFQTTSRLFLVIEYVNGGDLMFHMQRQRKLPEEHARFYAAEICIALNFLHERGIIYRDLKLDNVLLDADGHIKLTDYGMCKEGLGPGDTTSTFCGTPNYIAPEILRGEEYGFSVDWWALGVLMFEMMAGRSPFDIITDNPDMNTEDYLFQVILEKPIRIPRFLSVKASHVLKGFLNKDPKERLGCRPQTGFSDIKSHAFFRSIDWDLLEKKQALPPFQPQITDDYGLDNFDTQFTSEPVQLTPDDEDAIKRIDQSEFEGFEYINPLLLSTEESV
# [5] = molecular target: Angiopoietin-1 receptor (Homo sapiens) (UniProt Q02763); assay: Inhibition of human TIE2 at 1 uM using fluorescently labeled peptide substrate measured after 3 hrs by microfluidic mobility shift assay relative to control; in short: as §3
# Chain of Angiopoietin-1 receptor (Homo sapiens) (Q02763 whole entry): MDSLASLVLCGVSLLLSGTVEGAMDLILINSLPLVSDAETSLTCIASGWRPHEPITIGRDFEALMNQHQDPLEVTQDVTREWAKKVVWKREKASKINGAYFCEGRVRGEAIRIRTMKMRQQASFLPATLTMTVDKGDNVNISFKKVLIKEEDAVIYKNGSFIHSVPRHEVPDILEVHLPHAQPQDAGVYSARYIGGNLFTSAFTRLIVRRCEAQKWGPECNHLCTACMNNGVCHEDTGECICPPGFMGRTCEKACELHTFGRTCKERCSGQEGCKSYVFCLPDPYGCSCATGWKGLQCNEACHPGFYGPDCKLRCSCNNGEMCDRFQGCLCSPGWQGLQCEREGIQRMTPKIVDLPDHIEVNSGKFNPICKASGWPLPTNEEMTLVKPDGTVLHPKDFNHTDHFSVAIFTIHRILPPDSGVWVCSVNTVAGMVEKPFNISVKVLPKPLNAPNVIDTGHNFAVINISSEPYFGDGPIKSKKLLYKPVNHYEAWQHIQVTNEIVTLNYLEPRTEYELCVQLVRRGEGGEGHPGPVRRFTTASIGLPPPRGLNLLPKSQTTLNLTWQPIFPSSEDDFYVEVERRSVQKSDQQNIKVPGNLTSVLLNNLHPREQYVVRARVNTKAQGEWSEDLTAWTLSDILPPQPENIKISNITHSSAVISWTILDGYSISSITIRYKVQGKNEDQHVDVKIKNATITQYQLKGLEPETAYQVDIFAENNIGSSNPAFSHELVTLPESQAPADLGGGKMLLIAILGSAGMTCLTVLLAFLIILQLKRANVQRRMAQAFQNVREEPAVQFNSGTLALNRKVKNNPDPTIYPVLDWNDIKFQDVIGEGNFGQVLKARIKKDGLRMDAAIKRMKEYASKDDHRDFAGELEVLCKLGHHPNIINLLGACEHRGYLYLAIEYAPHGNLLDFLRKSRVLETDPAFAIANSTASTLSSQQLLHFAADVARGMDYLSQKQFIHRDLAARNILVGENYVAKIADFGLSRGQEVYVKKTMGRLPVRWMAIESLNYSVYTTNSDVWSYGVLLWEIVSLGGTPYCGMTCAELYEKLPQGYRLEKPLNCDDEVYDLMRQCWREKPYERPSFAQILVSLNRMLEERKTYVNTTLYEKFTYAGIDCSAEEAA
# [6] = molecular target: High affinity nerve growth factor receptor (Homo sapiens) (UniProt P04629); assay: Inhibition of human TRKA at 1 uM using fluorescently labeled peptide substrate measured after 3 hrs by microfluidic mobility shift assay relative to control; in short: as §3
# Chain of High affinity nerve growth factor receptor (Homo sapiens) (P04629 33-796 limits assumed): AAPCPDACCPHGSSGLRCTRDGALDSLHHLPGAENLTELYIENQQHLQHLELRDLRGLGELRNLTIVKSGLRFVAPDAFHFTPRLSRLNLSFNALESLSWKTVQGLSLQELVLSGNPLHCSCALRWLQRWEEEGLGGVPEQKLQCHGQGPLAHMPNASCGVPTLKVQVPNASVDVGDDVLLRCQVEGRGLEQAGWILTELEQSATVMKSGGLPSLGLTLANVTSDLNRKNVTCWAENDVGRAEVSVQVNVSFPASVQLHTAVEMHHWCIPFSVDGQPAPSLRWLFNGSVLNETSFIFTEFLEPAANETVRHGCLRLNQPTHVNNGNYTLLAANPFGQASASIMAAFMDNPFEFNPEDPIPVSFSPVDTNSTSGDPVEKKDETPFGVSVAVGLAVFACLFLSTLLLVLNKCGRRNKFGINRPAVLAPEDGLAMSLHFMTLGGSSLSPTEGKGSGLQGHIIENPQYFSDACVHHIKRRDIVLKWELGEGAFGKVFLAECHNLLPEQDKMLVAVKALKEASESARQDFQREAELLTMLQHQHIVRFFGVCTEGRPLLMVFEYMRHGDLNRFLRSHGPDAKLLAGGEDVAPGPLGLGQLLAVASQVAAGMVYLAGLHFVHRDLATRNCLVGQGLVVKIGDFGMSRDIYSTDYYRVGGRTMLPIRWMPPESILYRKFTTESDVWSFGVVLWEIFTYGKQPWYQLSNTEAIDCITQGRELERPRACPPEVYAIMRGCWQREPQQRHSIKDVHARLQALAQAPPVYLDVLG
# [7] = Cmax in Swiss mouse at 1 mg/kg, po via gavage by LC-MS/MS analysis; assay type: ADME, organism-based; parameters: route oral, dose 1 mg/kg; settings: in vivo; in short: as §1
# [8] = Tmax in Swiss mouse at 1 mg/kg, po via gavage by LC-MS/MS analysis; assay type: ADME, organism-based; settings: in vivo
# In short: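 Female Swiss mice (n=3/group) were fasted overnight, then gavaged with compound in 0.5% CMC/0.5% Tween 80 at 10 mL/kg. Serial blood samples at 0.16, 0.5, 1, 2, 4, 6 and 8 h were taken into heparinized tubes and spun to plasma. Plasma was extracted with acetonitrile containing verapamil (400 ng/mL) and quantified by LC-MS/MS against plasma calibration curves. Tmax was derived from the concentration–time profile.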
# [9] = Toxicity in Swiss mouse assessed as morphological changes in liver at 30 mg/kg, po administered twice daily via gavage for 5 days and measured post last dose; assay type: organism-based; settings: in vivo, 120 h, time 5 day
# In short: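 Female Swiss mice (3 treated, 2 controls) were gavaged twice daily for 5 days, with compound in 0.5% CMC and Tween 80. After the last dosing the animals were sacrificed. Liver, kidney, lung, uterus and brain were excised and inspected visually for morphology and color change.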
# [10] = Drug level in Swiss mouse liver at 30 mg/kg, po administered twice daily via gavage for 5 days and measured post last dose by LC-MS/MS analysis; assay type: ADME, organism-based; settings: time 5 day, read-out: Drug uptake
# In short: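 Female Swiss mice (n=3) given 30 mg/kg in 0.5% CMC/Tween 80 by oral gavage twice daily for 5 days, with two vehicle controls. After sacrifice, liver, kidney, lung, uterus and brain were collected, homogenized in water and solvent-extracted. Drug concentration (ng/g) measured by LC-MS/MS.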
# HCT-116 = assay: Antitumor activity against human HCT-116 cells xenografted in po dosed CD1 nude mouse assessed as reduction in tumor volume administered once daily for 21 days and measured at 3 days interval during compound dosing; assay type: functional, organism-based; settings: dose mg/kg 2.5-20, time 21.0 day
# In short: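 Female CD1 nude mice bearing subcutaneous HCT116 xenografts, randomized at average tumor size 120–130 mm³, five per group. Dosed orally once daily at 2.5, 5, 10 or 20 mg/kg for 21 days alongside a vehicle control. Caliper measurement of tumor volume as (width² × length)/2, monitored every third day.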
compound,measurement,setting,value
CN(C)C(=O)c1ccc(Oc2nc(-c3cnc(N)s3)nc(N3CCOCC3)n2)cc1,half-life,[1],2.7 h
same,IC50,Cytochrome P450 2C19,> 10 µM
same,IC50,Cytochrome P450 2D6,> 10 µM
same,inhibition,[2],-1%
same,inhibition,[3],0%
same,inhibition,[4],0%
same,inhibition,[5],1%
same,inhibition,[6],3%
same,Cmax,[7],5.01 µM
same,Tmax,[8],1.33 h
same,Activity,[9],Non-Toxic
same,concentration at 120 h,[10],85 ng/g
same,Activity,HCT-116,Dose-dependent effect
